Format in all cases: functional
In assay [1] the test system is Trypanosoma cruzi. The assay can be described thus: Percent of growth inhibition of Trypanosoma cruzi (Y strain) epimastigote forms at compound concentration of 1 mg/mL after incubation for 48 hr. On the set-up: inhibition: dose or concentration left out as unconfirmed.
Assay [2] concerns Trypanosoma cruzi. Briefly: Percent of growth inhibition of Trypanosoma cruzi (Y strain) epimastigote forms at compound concentration of 10 mg/mL after incubation for 24 hr. On the set-up: inhibition: dose or concentration left out as unconfirmed.
The subject of assay [3] is Trypanosoma cruzi. The assay can be described thus: Percent of growth inhibition of Trypanosoma cruzi (Y strain) epimastigote forms at compound concentration of 1 mg/mL after incubation for 24 hr. The method, boiled down:
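Y-strain epimastigotes were grown at 28 °C in LIT medium with 10% heat-inactivated (56°, 30 min) fetal calf serum. Log-phase parasites, started at 2 × 10⁶/mL, were exposed to compound in DMSO (1% final). Growth and viability were read every 24 h by inverted microscopy, absorbance at 580 nm and Neubauer counts, in triplicate. Growth inhibition % is the mean of three experiments.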

In assay [4] the test system is Trypanosoma cruzi. Briefly: Percent of growth inhibition of Trypanosoma cruzi (Y strain) epimastigote forms at compound concentration of 100 mg/mL after incubation for 24 hr. On the set-up: inhibition: dose or concentration left out as unconfirmed.
In assay [5] the test system is Trypanosoma cruzi. The assay can be described thus: Percent of growth inhibition of Trypanosoma cruzi (Y strain) epimastigote forms at compound concentration of 10 mg/mL after incubation for 72 hr. On the set-up: inhibition: dose or concentration left out as unconfirmed.
In assay [6] the test system is Trypanosoma cruzi. The assay can be described thus: Percent of growth inhibition of Trypanosoma cruzi (Y strain) epimastigote forms at compound concentration of 10 mg/mL after incubation for 48 hr. Also noted: inhibition: dose or concentration left out as unconfirmed.
Assay [7] has as its system Trypanosoma cruzi. The assay can be described thus: Percent of growth inhibition of Trypanosoma cruzi (Y strain) epimastigote forms at compound concentration of 1 mg/mL after incubation for 72 hr. Also noted: inhibition: dose or concentration left out as unconfirmed.
Assay [8] relates to Trypanosoma cruzi. Briefly: Percent of growth inhibition of Trypanosoma cruzi (Y strain) epimastigote forms at compound concentration of 10 mg/mL after incubation for 98 hr. On the set-up: inhibition: dose or concentration left out as unconfirmed.

Broadly, the inhibition is the relative decrease from the control value, in per cent.

Each structure is given as a SMILES string.

`O=C(/C=C/c1ccc([N+](=O)[O-])o1)Nc1nc2c(Cl)cccc2s1`: the inhibition amounted to 22.5% in the assay with Trypanosoma cruzi [1]; 21.7% in the assay on Trypanosoma cruzi [2]; 100% in the assay with Trypanosoma cruzi [4]; 50% with Trypanosoma cruzi [5]; 42.5% in the assay on Trypanosoma cruzi [6]; 23.2% in the assay on Trypanosoma cruzi [7]. In the assay with Trypanosoma cruzi [8], this compound had an inhibition of 50%. Further, in the assay with Trypanosoma cruzi [3], 1000 µg/mL produced 26.1% inhibition.

In the case of `O=C(/C=C/c1ccco1)NCc1ccccc1`, the inhibition worked out at 5% in the assay on Trypanosoma cruzi [1]; 21.7% with Trypanosoma cruzi [2]; 39.1% in the assay on Trypanosoma cruzi [4]; 28.6% in the assay on Trypanosoma cruzi [5]; 32.5% in the assay on Trypanosoma cruzi [6]; 5.36% in the assay on Trypanosoma cruzi [7]. Besides, in the assay on Trypanosoma cruzi [8], the inhibition is 19.1%. In the assay with Trypanosoma cruzi [3], this compound gave an inhibition at 1000 µg/mL of 8.7%.

For the compound `CC1CS(=O)(=O)CCN1/N=C/c1ccc([N+](=O)[O-])o1` (stereo not drawn) [NIFURTIMOX], the values for the inhibition at 1000 µg/mL in the assay on Trypanosoma cruzi [1], in the assay on Trypanosoma cruzi [3] and with Trypanosoma cruzi [7] were 20%, 17.4% and 19.6%, respectively. Moreover, the inhibition at 10000 µg/mL in the assay with Trypanosoma cruzi [2], in the assay on Trypanosoma cruzi [5], in the assay on Trypanosoma cruzi [6] and with Trypanosoma cruzi [8] was 100% in each case. This compound also showed an inhibition at 100000 µg/mL with Trypanosoma cruzi [4] of 100%.

With `C[S+](C)[O-]` [DIMETHYL SULFOXIDE], the inhibition in the assay on Trypanosoma cruzi [1], in the assay with Trypanosoma cruzi [2], in the assay with Trypanosoma cruzi [4], in the assay on Trypanosoma cruzi [5], with Trypanosoma cruzi [6] and in the assay with Trypanosoma cruzi [7] was 0% throughout. Also, in the assay with Trypanosoma cruzi [8], the inhibition is 0%. The same compound came in with an inhibition at 1000 µg/mL in the assay with Trypanosoma cruzi [3] of 0%.

Take `O=C(/C=C/c1ccc([N+](=O)[O-])o1)NCc1ccc(Cl)cc1`: the inhibition worked out at 60% in the assay on Trypanosoma cruzi [1]; 100% with Trypanosoma cruzi [2]; 100% in the assay on Trypanosoma cruzi [4]; 100% with Trypanosoma cruzi [5]; 100% with Trypanosoma cruzi [6]; 67.8% in the assay on Trypanosoma cruzi [7]. In addition, the inhibition at 1000 µg/mL in the assay with Trypanosoma cruzi [3] is 39.1%.

For `O=C(/C=C/c1ccc([N+](=O)[O-])o1)NCc1ccccc1`, the inhibition with Trypanosoma cruzi [1] worked out at 65%; in the assay on Trypanosoma cruzi [2] it was 100%; in the assay with Trypanosoma cruzi [4] it was 100%; in the assay on Trypanosoma cruzi [5] it was 100%; in the assay on Trypanosoma cruzi [6], 100%; with Trypanosoma cruzi [7], 71.4%. The compound further showed an inhibition in the assay on Trypanosoma cruzi [8] of 100%. Testing at 1000 µg/mL with Trypanosoma cruzi [3] gave an inhibition of 47.8%.

As for `O=C(/C=C/c1ccc([N+](=O)[O-])s1)NCc1ccccc1`, the inhibition with Trypanosoma cruzi [2] is 30.4%; in the assay on Trypanosoma cruzi [4], 100%; in the assay with Trypanosoma cruzi [5], 53.6%; with Trypanosoma cruzi [6], 47.5%; with Trypanosoma cruzi [7], 25%; in the assay with Trypanosoma cruzi [8], 55.9%. Further, in the assay with Trypanosoma cruzi [3], the inhibition at 1000 µg/mL was found to be 26.1%.

With `CC(C)CNC(=O)/C=C/c1ccc([N+](=O)[O-])o1`, the inhibition in the assay with Trypanosoma cruzi [1] amounted to 65%; in the assay on Trypanosoma cruzi [2], 100%; in the assay on Trypanosoma cruzi [4], 100%; in the assay on Trypanosoma cruzi [5] it was 100%; in the assay with Trypanosoma cruzi [6], 100%; with Trypanosoma cruzi [7], 69.6%. The compound further returned an inhibition with Trypanosoma cruzi [8] of 100%. In addition, at 1000 µg/mL the inhibition in the assay with Trypanosoma cruzi [3] was 47.8%.

`O=C(/C=C/c1cccs1)NCc1ccccc1`: the inhibition in the assay on Trypanosoma cruzi [1] was determined as 15%; with Trypanosoma cruzi [2] it was 17.4%; with Trypanosoma cruzi [4], 39.1%; with Trypanosoma cruzi [5], 19.6%; with Trypanosoma cruzi [6] it was 22.5%; with Trypanosoma cruzi [7] it was 10.7%. This compound displayed an inhibition in the assay with Trypanosoma cruzi [8] of 13.2%. In the assay with Trypanosoma cruzi [3], the inhibition at 1000 µg/mL amounted to 17.4%.

Take `O=C(/C=C/c1ccc([N+](=O)[O-])o1)NCc1ccc2c(c1)OCO2`: the inhibition came out at 67.5% in the assay on Trypanosoma cruzi [1]; 100% with Trypanosoma cruzi [2]; 100% in the assay with Trypanosoma cruzi [4]; 100% in the assay with Trypanosoma cruzi [5]; 100% in the assay with Trypanosoma cruzi [6]; 71.4% in the assay on Trypanosoma cruzi [7]. In addition, the inhibition in the assay with Trypanosoma cruzi [8] is 100%. The inhibition at 1000 µg/mL in the assay with Trypanosoma cruzi [3] stood at 52.2%.

The values above are taken from ChEMBL document CHEMBL1142010, “Synthesis and in vitro antitrypanosomal activity of novel Nifurtimox analogues” (2005).
